Results collected from several papers.
Target: STE20-like serine/threonine-protein kinase (SLK, Homo sapiens, UniProt Q9H2G2)

Compound	observed	mode	technique	cell line	tested at	measurement	result
CN1CCC2(CC1)NC(=O)c1c(c3ccc(Cl)c(Cl)c3n1C)C2C#N (racemic)	thermal stability		DSF		10 µM	ΔTm	-0.5 °C
CS(=O)(=O)CCNCc1ccc(-c2ccc3ncnc(Nc4ccc(OCc5cccc(F)c5)c(Cl)c4)c3c2)o1	cell-free assay				0.5 µM	remaining signal	85.1%
Cc1ccc(C(=O)Nc2ccc(CN3CCN(C)CC3)c(C(F)(F)F)c2)cc1C#Cc1cnc2cccnn12	enzyme activity	inhibitor			23.5 nM	remaining activity	7%
COc1cc2nccc(Oc3ccc(NC(=O)Nc4ccc(F)cc4F)c(F)c3)c2cc1OC	thermal stability		DSF		10 µM	ΔTm	5 to 10 °C
COc1cc(-c2cc(-c3ccc(N4CCNCC4)cc3)cnc2C)cc(OC)c1OC	enzyme activity	inhibitor			0.1 µM	inhibition	12%
Nc1cnc(N2CCc3cc(S(=O)(=O)Nc4c(F)cc(Cl)cc4F)cc(N4CCCC4=O)c32)nc1	cell-free assay		competition with immobilised ligand		1 µM	remaining binding	100%
O=C(Nc1cnn(-c2csc(C(=O)NC3COC3)c2)c1)Nc1ccccc1Cl	enzyme activity	inhibitor			5 µM	remaining activity	89.7%
O=C1NC(=O)c2cc(Nc3ccc(F)cc3)c(Nc3ccc(F)cc3)cc21	cell-free assay				0.5 µM	remaining signal	65.5%
O=C(N1CCS(=O)(=O)CC1)N1C[C@H](c2ccc(OC(F)(F)F)cc2)C[C@H](c2nc(C3CC3)no2)C1	cell-free assay		competition with immobilised ligand		1 µM	remaining binding	100%
CCN1CCN(Cc2ccc(NC(=O)c3ccc(C)c(Oc4ccnc5[nH]ccc45)c3)cc2C(F)(F)F)CC1	target engagement in cells	inhibitor	chemoproteomics	Huh-7	1 µM	inhibition	-70.4%
CCS(=O)(=O)c1cc2cc(C[C@](O)(CC(C)(C)c3ccc(F)cc3C(N)=O)C(F)(F)F)[nH]c2cn1	cell-free assay		competition with immobilised ligand		1 µM	remaining binding	100%
CCN(CC)CCNC(=O)c1c(C)[nH]c(/C=C2\C(=O)Nc3ccc(F)cc32)c1C	cell-free assay				0.5 µM	remaining signal	63.8%
O=C1CCc2cc(Nc3cc(OC4CCOCC4)c([N+](=O)[O-])cc3Cl)ccc2N1	cell-free assay		competition with immobilised ligand		1 µM	remaining binding	100%
CC(C)(C)c1nc2c(s1)c1nc(N)ncc1c1ccc(NS(=O)(=O)c3c(F)cccc3F)c(F)c12	enzyme activity	inhibitor	radiometric		1 µM	remaining activity	95%
O=C(O)c1cc(-c2ccc(C3CCNCC3)cc2)c2ccc(-c3ccc(C(F)(F)F)cc3)cc2c1	cell-free assay		competition with immobilised ligand		1 µM	remaining binding	100%
CC(C)(O)[C@H]1CC[C@H](Nc2ccc3ncc(-c4cccc(C(F)(F)F)c4)n3n2)CC1	enzyme activity	inhibitor			1 µM	remaining activity	71.5%
Cn1c2c(Cl)c(Cl)ccc2c2cn[nH]c(=O)c21	thermal stability		DSF		10 µM	ΔTm	0.4 °C
O=C1Nc2ccc(Cl)cc2C1=Cc1cc(Cl)c(O)c(Cl)c1	cell-free assay				0.5 µM	remaining signal	95.3%
CCOc1cc(-c2nncn2C)ccc1Nc1ncc2cc(C)nc(NCC(C)(C)C)c2n1	cell-free assay		TR-FRET		1 µM	inhibition	≤ 15%
CC1(C)NC(=O)c2[nH]c3c(Cl)c(Cl)ccc3c2C1C#N (stereo not shown)	thermal stability		DSF		10 µM	ΔTm	-0.5 °C
Cc1ccc(NC(=O)c2ccc(CN3CCN(C)CC3)cc2)cc1Nc1nc(-c2cccnc2)cs1	cell-free assay				0.5 µM	remaining signal	92.4%
Cn1c2c(Cl)c(Cl)ccc2c2cc[nH]c(=O)c21	thermal stability		DSF		10 µM	ΔTm	0.2 °C
CN(C)CC#Cc1ccc(OCCCc2sc(N3CCc4cccc(C(=O)Nc5nc6ccccc6s5)c4C3)nc2C(=O)O)c(F)c1	cell-free assay		competition with immobilised ligand		1 µM	remaining binding	100%
Cn1c2c(c3ccc(Cl)c(Cl)c31)C(C#N)C1(CCNCC1)NC2=O (racemic)	thermal stability		DSF		10 µM	ΔTm	-0.1 °C
Cc1c(C(=O)O)cc(-c2ccc(C3CCNCC3)cc2)c2ccc(-c3ccc(C(F)(F)F)cc3)cc12	binding		competition with immobilised ligand		1 µM	remaining binding	100%
